Laboratory results as given in ChEMBL document CHEMBL4689842, “EUbOPEN Chemogenomics Library wave 1” (2021).

Tested on: U2OS
Assay: Multiplex assay against U2OS
Type: toxicity, cell-based
Settings: human
How it was run: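 Cells were classed with CellPathfinder machine-learning gating, first as Hoechst high-intensity objects or normal cells, then (normal cells) as healthy, pyknosed or fragmented nuclei, and finally (pyknosed cells) as mitotic or apoptotic. Staining of live cells at seeding used Hoechst33342, BioTracker Green Microtubule Cytoskeleton Dye, MitoTracker Red and Annexin V Alexa Fluor 680, with imaging on a CQ1 microscope at 37°C and 5% CO2 after compound addition. Tubulin, mitochondrial-mass and membrane-permeability phenotypes are per cents of healthy-nucleus cells.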

[1] = 12 h, 1 µM, compound concentration 1 uM, replicate 1
[2] = 12 h, 1 µM, compound concentration 1 uM, replicate 2
[3] = 12 h, 10 µM, compound concentration 10 uM, replicate 1
[4] = 12 h, 10 µM, compound concentration 10 uM, replicate 2
[5] = 24 h, 1 µM, compound concentration 1 uM, replicate 1
[6] = 24 h, 1 µM, compound concentration 1 uM, replicate 2
[7] = 24 h, 10 µM, compound concentration 10 uM, replicate 1
[8] = 24 h, 10 µM, compound concentration 10 uM, replicate 2
[9] = 48 h, 1 µM, compound concentration 1 uM, replicate 1
[10] = 48 h, 1 µM, compound concentration 1 uM, replicate 2
[11] = 48 h, 10 µM, compound concentration 10 uM, replicate 1
[12] = 48 h, 10 µM, compound concentration 10 uM, replicate 2

With `Nc1nc2c(c(N3CCNCC3)n1)CCC1=C2[C@@H]2CCCC[C@@H]2O1` the “Population Apoptotic (%)” value [1] was 34%, the “Population Fragmented Nuclei (%)” value [1] was 14% and the “Population Healthy Nuclei (%)” value [1] was 66%. The “Population Hoechst High Intensity Objects (%)” value [1] was 7%, the “Population Membrane Permeable-Phenotype (%)” value [1] was 4% and the “Population Mitochondria Different-Phenotype (%)” value [1] was 9%. For the same compound, the “Population Mitotic Cells (%)” value [1] was 65%, the “Population Normal (%)” value [1] was 92% and the “Population Tubulin-Different-Phenotype (%)” value [1] was 7%. For the same compound, the “Total Cell Count” value [1] was 167, the “Population Apoptotic (%)” value [2] was 0% and the “Population Fragmented Nuclei (%)” value [2] was 20%. The “Population Healthy Nuclei (%)” value [2] was 61%, the “Population Hoechst High Intensity Objects (%)” value [2] was 15% and the “Population Membrane Permeable-Phenotype (%)” value [2] was 8%. The “Population Mitochondria Different-Phenotype (%)” value [2] was 27%, the “Population Mitotic Cells (%)” value [2] was 100% and the “Population Normal (%)” value [2] was 84%. The “Population Pyknosed Nuclei (%)” value [2] was 18%, the “Population Tubulin-Different-Phenotype (%)” value [2] was 21% and the “Total Cell Count” value [2] was 71. For the same compound, the “Population Apoptotic (%)” value [3] was 26%, the “Population Fragmented Nuclei (%)” value [3] was 13% and the “Population Healthy Nuclei (%)” value [3] was 62%. For the same compound, the “Population Hoechst High Intensity Objects (%)” value [3] was 9%, the “Population Membrane Permeable-Phenotype (%)” value [3] was 11% and the “Population Mitochondria Different-Phenotype (%)” value [3] was 88%. For the same compound, the “Population Mitotic Cells (%)” value [3] was 73%, the “Population Normal (%)” value [3] was 90% and the “Population Pyknosed Nuclei (%)” value [3] was 24%. For the same compound, the “Population Tubulin-Different-Phenotype (%)” value [3] was 93%, the “Total Cell Count” value [3] was 135 and the “Population Apoptotic (%)” value [4] was 27%. The “Population Fragmented Nuclei (%)” value [4] was 9%, the “Population Healthy Nuclei (%)” value [4] was 68% and the “Population Hoechst High Intensity Objects (%)” value [4] was 3%. For the same compound, the “Population Membrane Permeable-Phenotype (%)” value [4] was 25%, the “Population Mitochondria Different-Phenotype (%)” value [4] was 87% and the “Population Mitotic Cells (%)” value [4] was 72%. The “Population Normal (%)” value [4] was 96%, the “Population Pyknosed Nuclei (%)” value [4] was 21% and the “Population Tubulin-Different-Phenotype (%)” value [4] was 92%. The “Total Cell Count” value [4] was 106, the “Population Apoptotic (%)” value [5] was 39% and the “Population Fragmented Nuclei (%)” value [5] was 15%. For the same compound, the “Population Healthy Nuclei (%)” value [5] was 65%, the “Population Hoechst High Intensity Objects (%)” value [5] was 4% and the “Population Membrane Permeable-Phenotype (%)” value [5] was 7%. The “Population Mitochondria Different-Phenotype (%)” value [5] was 4%, the “Population Mitotic Cells (%)” value [5] was 60% and the “Population Normal (%)” value [5] was 95%. The “Population Pyknosed Nuclei (%)” value [5] was 19%, the “Population Tubulin-Different-Phenotype (%)” value [5] was 3% and the “Total Cell Count” value [5] was 203. The “Population Apoptotic (%)” value [6] was 20%, the “Population Fragmented Nuclei (%)” value [6] was 22% and the “Population Healthy Nuclei (%)” value [6] was 57%. The “Population Hoechst High Intensity Objects (%)” value [6] was 8%, the “Population Membrane Permeable-Phenotype (%)” value [6] was 6% and the “Population Mitochondria Different-Phenotype (%)” value [6] was 20%. For the same compound, the “Population Mitotic Cells (%)” value [6] was 80%, the “Population Normal (%)” value [6] was 91% and the “Population Pyknosed Nuclei (%)” value [6] was 20%. For the same compound, the “Population Tubulin-Different-Phenotype (%)” value [6] was 16%, the “Total Cell Count” value [6] was 82 and the “Population Apoptotic (%)” value [7] was 40%. For the same compound, the “Population Fragmented Nuclei (%)” value [7] was 11%, the “Population Healthy Nuclei (%)” value [7] was 45% and the “Population Hoechst High Intensity Objects (%)” value [7] was 14%. The “Population Membrane Permeable-Phenotype (%)” value [7] was 16%, the “Population Mitochondria Different-Phenotype (%)” value [7] was 85% and the “Population Mitotic Cells (%)” value [7] was 59%. For the same compound, the “Population Normal (%)” value [7] was 85%, the “Population Pyknosed Nuclei (%)” value [7] was 43% and the “Population Tubulin-Different-Phenotype (%)” value [7] was 75%. For the same compound, the “Total Cell Count” value [7] was 140, the “Population Apoptotic (%)” value [8] was 33% and the “Population Fragmented Nuclei (%)” value [8] was 8%. The “Population Healthy Nuclei (%)” value [8] was 46%, the “Population Hoechst High Intensity Objects (%)” value [8] was 2% and the “Population Membrane Permeable-Phenotype (%)” value [8] was 22%. The “Population Mitochondria Different-Phenotype (%)” value [8] was 79%, the “Population Mitotic Cells (%)” value [8] was 66% and the “Population Normal (%)” value [8] was 97%. For the same compound, the “Population Pyknosed Nuclei (%)” value [8] was 45%, the “Population Tubulin-Different-Phenotype (%)” value [8] was 69% and the “Total Cell Count” value [8] was 109. The “Population Apoptotic (%)” value [9] was 31%, the “Population Fragmented Nuclei (%)” value [9] was 8% and the “Population Healthy Nuclei (%)” value [9] was 78%. For the same compound, the “Population Hoechst High Intensity Objects (%)” value [9] was 5%, the “Population Membrane Permeable-Phenotype (%)” value [9] was 3% and the “Population Mitochondria Different-Phenotype (%)” value [9] was 5%. The “Population Mitotic Cells (%)” value [9] was 68%, the “Population Normal (%)” value [9] was 94% and the “Population Pyknosed Nuclei (%)” value [9] was 13%. The “Population Tubulin-Different-Phenotype (%)” value [9] was 5%, the “Total Cell Count” value [9] was 299 and the “Population Apoptotic (%)” value [10] was 40%. The “Population Fragmented Nuclei (%)” value [10] was 19%, the “Population Healthy Nuclei (%)” value [10] was 65% and the “Population Hoechst High Intensity Objects (%)” value [10] was 9%. The “Population Membrane Permeable-Phenotype (%)” value [10] was 4%, the “Population Mitochondria Different-Phenotype (%)” value [10] was 17% and the “Population Mitotic Cells (%)” value [10] was 60%. The “Population Normal (%)” value [10] was 90%, the “Population Pyknosed Nuclei (%)” value [10] was 14% and the “Population Tubulin-Different-Phenotype (%)” value [10] was 13%. The “Total Cell Count” value [10] was 113, the “Population Apoptotic (%)” value [11] was 62% and the “Population Fragmented Nuclei (%)” value [11] was 19%. The “Population Healthy Nuclei (%)” value [11] was 32%, the “Population Hoechst High Intensity Objects (%)” value [11] was 18% and the “Population Membrane Permeable-Phenotype (%)” value [11] was 8%. The “Population Mitochondria Different-Phenotype (%)” value [11] was 76%, the “Population Mitotic Cells (%)” value [11] was 37% and the “Population Normal (%)” value [11] was 81%. For the same compound, the “Population Pyknosed Nuclei (%)” value [11] was 48%, the “Population Tubulin-Different-Phenotype (%)” value [11] was 63% and the “Total Cell Count” value [11] was 175. The “Population Apoptotic (%)” value [12] was 48%, the “Population Fragmented Nuclei (%)” value [12] was 9% and the “Population Healthy Nuclei (%)” value [12] was 40%. The “Population Hoechst High Intensity Objects (%)” value [12] was 12%, the “Population Membrane Permeable-Phenotype (%)” value [12] was 21% and the “Population Mitochondria Different-Phenotype (%)” value [12] was 78%. The “Population Mitotic Cells (%)” value [12] was 51%, the “Population Normal (%)” value [12] was 87% and the “Population Pyknosed Nuclei (%)” value [12] was 50%. The “Population Tubulin-Different-Phenotype (%)” value [12] was 53% and the “Total Cell Count” value [12] was 133.
